# TRPML3 ag = human mucolipin-3 channel agonism | 220,000 tested, 0.29% active | activation, % at 3 µM | AID 1448 | HEK293 TRPML3-YFP, Fluo-8 calcium fluorescence; 100% = the carbachol control signal | Q8TDD5;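 active = activation above its plate's cutoff, the mean activation of the plate's test wells plus 3 SD, cut at about 12% in these data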
# Target sequence (Q8TDD5 whole entry, looked up): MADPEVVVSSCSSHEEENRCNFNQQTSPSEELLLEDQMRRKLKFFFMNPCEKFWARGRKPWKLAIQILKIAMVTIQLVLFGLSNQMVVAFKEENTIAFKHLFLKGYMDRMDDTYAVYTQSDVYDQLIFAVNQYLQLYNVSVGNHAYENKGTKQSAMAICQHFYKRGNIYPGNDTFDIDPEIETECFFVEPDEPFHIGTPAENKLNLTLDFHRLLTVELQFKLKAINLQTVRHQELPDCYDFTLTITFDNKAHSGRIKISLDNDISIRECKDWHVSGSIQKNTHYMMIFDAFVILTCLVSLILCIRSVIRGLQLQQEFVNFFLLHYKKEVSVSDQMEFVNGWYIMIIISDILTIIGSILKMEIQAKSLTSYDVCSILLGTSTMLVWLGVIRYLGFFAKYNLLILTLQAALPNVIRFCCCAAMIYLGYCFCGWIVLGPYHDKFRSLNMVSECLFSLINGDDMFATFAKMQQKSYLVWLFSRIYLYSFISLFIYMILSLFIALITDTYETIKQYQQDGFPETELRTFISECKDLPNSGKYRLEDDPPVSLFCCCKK
#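 Material: TRPML3-YFP stable HEK293 cells | Dosing: One concentration, 3 µM nominal, 0.3% DMSO | Timing: 125 s total fluorescence read per well | Technique: Fluo-8 calcium dye fluorescence, ex 470-495, em 515-575 nm | Measure: Percent activation from peak-to-basal fluorescence ratio, scaled between DMSO and carbachol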
# CRFBP-R2 block = blocks CRF-induced signaling of the CRF-BP/CRF-R2 complex; HEK293 CRF-R2/CRF-BP, CRF-induced calcium fluorescence; inhibition, % at 11.8 µM; 350,000 tested, 0.59% active;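 active = inhibition of the ligand-induced calcium signal above about 50% at the single tested concentration, limit read from the data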
# CRFBP-R2 agonist = agonists of human CRF-binding protein/CRF-R2 receptor complex; HEK293 CRF-R2/CRF-BP, calcium dye fluorescence (FLIPR); percent of saturating CRF peptide response; activation, % at 13.2 µM; 350,000 tested, 0.46% active; AID 588473;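 active = activation of at least 50%, plus an integration ratio under a set limit after plate pattern correction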
# zfTRPN1 agonist = activates the zebrafish TRPN1 channel; HEK293 zebrafish TRPN1-YFP, Fluo-8 calcium fluorescence; 100% = response to 87 µM carbachol; activation, % at 3 µM; 220,000 tested, 0.18% active;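 active = activation above its plate's cutoff, the mean activation of test wells on that plate plus 3 SD, cut at about 19% in these data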
#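 System: zebrafish TRPN1-YFP in HEK293 cells / Dosing: 3 µM single point / Timing: dye loading 1 h at 37 °C, then 30 min room temperature / Signal: Fluo-8 calcium fluorescence, excitation 470-495 nm, emission 515-575 nm / Read-out basis: percent activation from peak over basal fluorescence ratio, control-normalized / Control set: high carbachol 87 µM, low DMSO alone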
# GPR7 antag = blocks human GPR7 receptor signaling; P48145; inhibition, % at 4.4 µM; AID 1861; GPR7-expressing cells, fluorescence antagonist assay; 290,000 tested, 1.1% active; in the data active = inhibition above about 16%, passing the limit was not always enough;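 also: cells stimulated with the agonist NPW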
# Hits are given with their value; . = inactive; / = no result given. Compounds with a hit are over-represented: about 2% of the library has one in this group of screens.
SMILES,TRPML3 ag,CRFBP-R2 block,CRFBP-R2 agonist,zfTRPN1 agonist,GPR7 antag
CCCC12CN(C(=O)c3ccc([N+](=O)[O-])cc3)CC(C)(CN(C(=O)c3ccc([N+](=O)[O-])cc3)C1)C2=O,.,126,.,.,.
COC(=O)Cn1c(=O)c2c(nc3n2CC(C)CN3Cc2ccccc2)n(C)c1=O (configuration not stated),/,.,.,/,.
CCNc1ccc(S(=O)(=O)NCCN(C)C)cc1[N+](=O)[O-],.,.,.,.,.
CCOc1ccc(/C=C2/SC(=O)NC2=S)cc1,14.2,.,.,34.3,.
COCCn1c(SCC(=O)N2CCc3ccccc3C2)nc2cc(Cl)ccc2c1=O,.,.,.,.,.
CCCCn1c(N)c(N(CCOC)C(=O)c2ccc(-c3cccc(C(F)(F)F)c3)o2)c(=O)[nH]c1=O,/,.,.,/,/
O=C(NC(=S)Nc1c(Cl)ccc2nsnc12)c1ccccc1F,/,58,.,/,.
COc1ccc2ccccc2c1C(O)c1nccn1C (configuration not stated),.,.,104.0,.,.
COc1cc(/C=N/N(C)c2ccccc2)cc(Cl)c1O,.,53,.,.,.
CC1=C(C)/C(=N\OS(=O)(=O)c2ccccc2)C=CC1=O,15.8,.,57.0,.,57.9
Cc1cc(C)c(OCC(=O)OCC(=O)NCCC2=CCCCC2)c(C)c1,/,.,.,/,/
CCN1CCN(c2ccc(S(=O)(=O)N3CCOCC3)cc2NC(=O)/C=C/c2cccc(OC)c2OC)CC1,/,.,.,/,/
COc1ccc(NC(=O)CSc2nccn2-c2cccc(OC)c2)cc1,.,.,.,.,.
C=CCN1C(=O)/C(=C2/Sc3ccc(OC)cc3N2CC)SC1=S,/,.,68,/,.
NS(=O)(=O)c1ccc(CCNC(=O)CC(c2ccccc2)c2ccccc2)cc1,/,.,.,/,.
Cc1sc(NC(=O)C2CCCCC2C(=O)O)c(C(N)=O)c1-c1ccccc1 (configuration not stated),.,.,.,.,.
CC1CCN(S(=O)(=O)c2cccc(C(=O)N(Cc3ccccc3)c3ccccn3)c2)CC1,.,.,.,.,19
CCNc1ccc2noc3c2c1C(=O)c1ccccc1-3,.,.,191.8,.,.
O=C(COC(=O)CSc1cc(Cl)ccc1Cl)NCc1ccc2c(c1)OCO2,.,.,52,.,.
CCOC(=O)C1(CCOC)CCCCC1=O (configuration not stated),/,.,.,/,/
Cc1cc(C)c(Cn2cnc3ccccc32)c(C)c1,.,.,.,.,.
COc1cc(/C=C2\SC(=O)N(Cc3ccc(Cl)cc3)C2=O)cc([N+](=O)[O-])c1O,.,54.7,.,.,.
CCN(Cc1ccccc1)S(=O)(=O)c1ccc(C(=O)N(CCCN(C)C)c2nc3cc(C)cc(C)c3s2)cc1,/,.,.,/,/
N[C@@H](Cc1ccccc1)C(=O)N1CCC(C(=O)NCC(=O)NCC(=O)O)CC1,/,.,.,/,.
Cc1cc(C)c(C)c(S(=O)(=O)Nc2ccccc2C(=O)O)c1C,.,85,.,.,.
SMILES,TRPML3 ag,CRFBP-R2 block,CRFBP-R2 agonist,zfTRPN1 agonist,GPR7 antag
NS(=O)(=O)c1ccc(CNC(=S)Nc2ccc(F)c(Cl)c2)cc1,.,.,.,.,.
Cc1cc(O)ccc1C1(c2ccc(O)cc2C)OC(=O)c2ccccc21,.,.,.,.,.
O=C(Nc1nc2ccccc2[nH]1)Nc1ccccc1F,/,.,.,/,.
O=C(CNc1ccccc1)N/N=C/c1ccc([N+](=O)[O-])o1,.,85,.,.,.
O=C1[C@H]2[C@@H](c3ccc(F)cc3)N3C(=O)N(c4ccc(Br)cc4)C(=O)[C@@]3(Cc3ccc(Cl)cc3)[C@H]2C(=O)N1C1CCCCC1,/,.,.,/,.
Cc1nc2cc(C(=O)NCc3ccc4c(c3)OCO4)ccc2n1-c1ccc(Br)cc1,.,65,.,.,.
COC(=O)c1ccc(NC(=O)Nc2ccc(OC)cc2)cc1,.,.,.,.,.
Cc1ccnc(N2CCCC(C(=O)Nc3nnc(C)s3)C2)n1 (configuration not stated),.,.,.,.,.
CCOC(=O)C1CCN(C(=O)CCc2nnc3ccc(N4CCN(C)CC4)nn23)CC1,/,.,.,/,.
C(=C\c1ccccc1)/CSc1nnc(-c2ccncc2)n1Cc1ccco1,.,.,.,.,.
CCOC(=O)c1ccc(NC(=S)N2CCSC2c2ccc(Br)cc2)cc1 (configuration not stated),.,.,101,.,.
CC(C)c1ccc(NC(=O)c2cccc(NC3=NC4CS(=O)(=O)CC4S3)c2)cc1 (configuration not stated),/,.,.,/,.
CCCCN1C(=O)/C(=C2/Sc3ccc(OC)cc3N2CC)SC1=S,/,.,.,/,.
CCCNC(=O)Cn1c(=O)/c(=C\c2ccc(-c3cccc([N+](=O)[O-])c3)o2)s/c1=C\C(=O)C(C)(C)C,.,.,57,.,.
Cc1ccc(/C=C2\Oc3c(ccc(O)c3CN3CCN(CCO)CC3)C2=O)cc1,.,.,86,.,.
CC(NC(=O)c1ccccc1Cl)C(=O)O (configuration not stated),.,.,.,.,.
CCc1ccc(N2CC(C(=O)NC3CCCCC3C)CC2=O)cc1 (configuration not stated),/,.,.,/,.
CC(=O)NCCc1ccc(S(=O)(=O)Nc2ccc(NC(=O)c3ccc(F)cc3)cc2)cc1,/,.,.,/,.
CC(C)c1ccc(/C=C2\Oc3c(ccc(O)c3CN3CCN(C)CC3)C2=O)cc1,.,.,.,.,.
COc1ccccc1NS(=O)(=O)c1cc(NC(=O)CNC(=O)c2ccccc2)ccc1C,.,.,.,.,.
CC(c1ccccc1)n1ccnc1CO (configuration not stated),/,.,.,/,/
CC(=O)Nc1ccc(NC(=O)COc2ccc([N+](=O)[O-])cc2)cc1,.,60.2,.,.,.
CCN1C(=O)/C(=C\C=C\c2ccccc2[N+](=O)[O-])SC1=S,.,68.6,.,.,.
CCCN1CCc2c(sc(NC(=O)c3ccc(S(=O)(=O)N4CCCC4)cc3)c2C(N)=O)C1,/,.,62,/,.
Cc1ccccc1OCCN1C(=O)C(=O)c2cccc(C)c21,.,.,.,.,21
CN1CCN(C2=Cc3ccccc3Sc3cc(F)c(F)cc32)CC1,.,.,.,.,.
COc1cc(/C=C/C(=O)/C=C(O)/C=C/c2ccc(O)c(OC)c2)ccc1O,/,.,130,/,/
O=C(C[C@@H]1C/C=C\C[C@@H](Cc2ccc(F)cc2)C(=O)OC[C@H]2CCCN2C1=O)NCCO,/,.,.,/,/
Oc1ccccc1N1CCN(c2nnnn2-c2ccccc2)CC1,.,.,.,.,.
O=C1NC(=O)C2(N1)C(=O)c1cccc3cccc2c13 (configuration not stated),/,.,85,/,/

# Bioassay records from PubChem BioAssay.
